From ChEMBL document CHEMBL4196230, “Design, Synthesis, and Blood-Brain Barrier Transport Study of Pyrilamine Derivatives as Histone Deacetylase Inhibitors” (ACS Med Chem Lett, 2018)
Calls of active or inactive are those of the source. The rule behind the calls is not given here.

Key:
[1] = biological target: Histone deacetylase 4 (Homo sapiens) (UniProt P56524); test: Inhibition of N-terminal GST tagged/C-terminal His tagged human recombinant HDAC4 (627 to 1084 residues) expressed in baculovirus infected insect cells at 30 uM using HDAC class 2a substrate measured after 30 mins by fluorescence assay relative to control
Histone deacetylase 4 (Homo sapiens), sequence (P56524 whole entry, the tested form may be a part): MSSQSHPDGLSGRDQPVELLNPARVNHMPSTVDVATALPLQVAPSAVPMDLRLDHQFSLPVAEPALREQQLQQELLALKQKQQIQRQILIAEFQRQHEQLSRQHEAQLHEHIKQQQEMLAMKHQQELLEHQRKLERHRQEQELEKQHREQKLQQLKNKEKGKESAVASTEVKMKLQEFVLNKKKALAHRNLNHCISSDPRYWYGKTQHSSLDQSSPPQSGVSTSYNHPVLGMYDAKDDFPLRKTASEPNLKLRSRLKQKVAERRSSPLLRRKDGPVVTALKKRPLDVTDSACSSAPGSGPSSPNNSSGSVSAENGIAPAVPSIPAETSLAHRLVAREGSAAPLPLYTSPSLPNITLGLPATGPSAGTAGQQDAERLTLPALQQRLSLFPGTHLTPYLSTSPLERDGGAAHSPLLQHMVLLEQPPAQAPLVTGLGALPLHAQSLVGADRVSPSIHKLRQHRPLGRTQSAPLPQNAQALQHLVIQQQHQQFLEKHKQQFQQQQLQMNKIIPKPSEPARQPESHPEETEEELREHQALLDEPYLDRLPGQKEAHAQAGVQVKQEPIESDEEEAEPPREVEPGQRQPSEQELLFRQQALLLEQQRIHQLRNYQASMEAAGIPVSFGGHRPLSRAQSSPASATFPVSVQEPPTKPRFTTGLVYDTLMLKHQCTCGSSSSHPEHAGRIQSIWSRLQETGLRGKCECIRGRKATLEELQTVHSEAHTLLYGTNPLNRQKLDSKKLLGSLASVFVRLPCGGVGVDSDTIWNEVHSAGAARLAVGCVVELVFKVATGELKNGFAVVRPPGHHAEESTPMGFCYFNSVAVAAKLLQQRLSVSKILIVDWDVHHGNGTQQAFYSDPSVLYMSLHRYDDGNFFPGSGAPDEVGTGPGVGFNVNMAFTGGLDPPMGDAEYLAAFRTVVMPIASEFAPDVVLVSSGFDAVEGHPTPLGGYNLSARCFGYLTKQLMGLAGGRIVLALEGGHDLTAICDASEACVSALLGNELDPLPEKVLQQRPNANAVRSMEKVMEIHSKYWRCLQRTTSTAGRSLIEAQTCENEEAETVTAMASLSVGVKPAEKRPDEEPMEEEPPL

[2] = Substrate activity at PYSOCA in human CMEC/D3 cells assessed as transporter-mediated drug uptake measured for 2 mins at 37degC in presence of MPP+; format: ADME, cell-based
[3] = Substrate activity at PYSOCA in human CMEC/D3 cells assessed as transporter-mediated drug uptake measured for 2 mins at 37degC in presence of clonidine; format: ADME, cell-based
[4] = biological target: T1, Histone deacetylase (Homo sapiens) (UniProt Q13547+O15379+Q9UBN7+Q92769+Q9UQL6+Q8WUI4+Q9BY41+Q96DB2+P56524+Q9UKV0+Q969S8); details: at 10 µM
[5] = biological target: T1, Histone deacetylase (Homo sapiens); test: Time-dependent inhibition of HDAC in human HeLaS3 cells assessed as increase in histone H3K9 acetylation at 10 uM by immunoblot analysis; format: cell-based
[6] = Substrate activity at PYSOCA in human CMEC/D3 cells assessed as transporter-mediated drug uptake clearance assessed per mg protein at 37degC; format: ADME, cell-based
Summary of the method: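 Uptake by hCMEC/D3 cells followed over time at 37 °C or 4 °C. Clearance was calculated from the initial linear slope, expressed per mg protein. Mean ± S.E., n = 4.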

[7] = biological target: T2, Polyamine deacetylase HDAC10 (Homo sapiens, UniProt Q969S8); test: Inhibition of human HDAC10 expressed in baculovirus infected Sf9 insect cells using HDAC substrate 3 measured after 30 mins by fluorescence assay
T2 sequence (Q969S8 whole entry): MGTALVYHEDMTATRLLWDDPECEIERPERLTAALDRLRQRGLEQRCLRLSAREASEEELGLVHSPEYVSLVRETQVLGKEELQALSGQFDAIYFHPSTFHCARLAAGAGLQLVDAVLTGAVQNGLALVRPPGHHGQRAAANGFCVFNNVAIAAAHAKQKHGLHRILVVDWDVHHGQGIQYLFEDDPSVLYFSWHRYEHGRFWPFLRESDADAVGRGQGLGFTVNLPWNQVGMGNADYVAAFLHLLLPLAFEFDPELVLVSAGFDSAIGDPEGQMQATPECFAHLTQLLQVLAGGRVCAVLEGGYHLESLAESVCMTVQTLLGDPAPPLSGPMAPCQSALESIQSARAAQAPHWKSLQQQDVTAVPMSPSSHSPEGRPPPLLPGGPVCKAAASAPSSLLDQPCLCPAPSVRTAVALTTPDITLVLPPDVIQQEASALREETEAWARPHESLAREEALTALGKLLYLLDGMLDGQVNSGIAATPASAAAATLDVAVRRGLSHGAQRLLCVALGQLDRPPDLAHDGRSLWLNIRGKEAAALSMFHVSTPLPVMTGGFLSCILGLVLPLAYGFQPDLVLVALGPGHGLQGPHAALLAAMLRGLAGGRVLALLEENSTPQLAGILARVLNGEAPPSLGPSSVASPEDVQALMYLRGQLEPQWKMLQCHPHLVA

[8] = Substrate activity at PYSOCA in human CMEC/D3 cells assessed as transporter-mediated drug uptake measured for 2 mins at 37degC; format: ADME, cell-based
[9] = biological target: Histone deacetylase 5 (Homo sapiens) (UniProt Q9UQL6); test: Inhibition of human recombinant HDAC5 expressed in baculovirus infected insect cells at 30 uM using HDAC class 2a substrate measured after 30 mins by fluorescence assay relative to control
Histone deacetylase 5 (Homo sapiens), sequence (Q9UQL6 whole entry): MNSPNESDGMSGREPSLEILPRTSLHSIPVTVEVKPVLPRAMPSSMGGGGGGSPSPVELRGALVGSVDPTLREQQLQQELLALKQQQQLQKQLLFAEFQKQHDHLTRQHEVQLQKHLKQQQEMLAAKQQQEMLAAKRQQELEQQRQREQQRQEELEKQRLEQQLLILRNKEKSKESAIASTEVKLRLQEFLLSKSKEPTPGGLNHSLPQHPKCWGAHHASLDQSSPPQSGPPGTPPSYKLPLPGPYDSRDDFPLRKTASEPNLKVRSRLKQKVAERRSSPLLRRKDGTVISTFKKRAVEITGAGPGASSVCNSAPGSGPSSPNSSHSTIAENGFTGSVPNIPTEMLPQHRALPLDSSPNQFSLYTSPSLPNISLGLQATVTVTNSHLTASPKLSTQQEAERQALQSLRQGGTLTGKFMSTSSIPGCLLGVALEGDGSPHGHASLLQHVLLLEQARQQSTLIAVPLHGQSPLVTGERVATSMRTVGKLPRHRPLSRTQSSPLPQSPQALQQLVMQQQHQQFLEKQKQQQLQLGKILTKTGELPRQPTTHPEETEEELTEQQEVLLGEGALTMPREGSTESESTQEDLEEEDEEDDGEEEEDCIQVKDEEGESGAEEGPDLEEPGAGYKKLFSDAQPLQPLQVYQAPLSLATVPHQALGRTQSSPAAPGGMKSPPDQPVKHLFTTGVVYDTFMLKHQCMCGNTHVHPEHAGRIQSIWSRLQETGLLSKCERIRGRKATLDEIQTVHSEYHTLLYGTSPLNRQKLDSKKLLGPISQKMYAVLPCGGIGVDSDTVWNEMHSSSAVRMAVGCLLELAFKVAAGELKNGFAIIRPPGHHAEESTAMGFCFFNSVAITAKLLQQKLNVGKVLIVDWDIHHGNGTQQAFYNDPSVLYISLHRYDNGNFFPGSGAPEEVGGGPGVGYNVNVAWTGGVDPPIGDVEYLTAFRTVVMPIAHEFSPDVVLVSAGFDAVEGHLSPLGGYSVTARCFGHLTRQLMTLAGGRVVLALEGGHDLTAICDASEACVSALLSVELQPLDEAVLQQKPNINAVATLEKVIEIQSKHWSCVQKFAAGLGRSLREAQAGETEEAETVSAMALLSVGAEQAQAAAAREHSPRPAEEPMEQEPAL

[10] = Substrate activity at PYSOCA in human CMEC/D3 cells assessed as Vmax for transporter-mediated drug uptake assessed per mg protein measured for 2 mins at 37degC; format: ADME, cell-based
Summary of the method: (§1)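 Uptake by hCMEC/D3 cells measured over a range of concentrations at 37 °C for 2 min. Km and Vmax were obtained by fitting to Eq. 1. Mean ± S.E., n = 4.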

[11] = tested on: PYSOCA; test: Substrate activity at PYSOCA in human CMEC/D3 cells assessed as Km for transporter-mediated drug uptake measured for 2 mins at 37degC; format: ADME, cell-based; details: hCMEC/D3 cells; summary of the method: as §1
[12] = biological target: T3, Histone deacetylase 7 (Homo sapiens) (UniProt Q8WUI4); test: Inhibition of recombinant human HDAC7 (518 to end residues) expressed in baculovirus infected insect cells at 30 uM using HDAC class 2a substrate measured after 30 mins by fluorescence assay relative to control
T3 sequence (whole entry): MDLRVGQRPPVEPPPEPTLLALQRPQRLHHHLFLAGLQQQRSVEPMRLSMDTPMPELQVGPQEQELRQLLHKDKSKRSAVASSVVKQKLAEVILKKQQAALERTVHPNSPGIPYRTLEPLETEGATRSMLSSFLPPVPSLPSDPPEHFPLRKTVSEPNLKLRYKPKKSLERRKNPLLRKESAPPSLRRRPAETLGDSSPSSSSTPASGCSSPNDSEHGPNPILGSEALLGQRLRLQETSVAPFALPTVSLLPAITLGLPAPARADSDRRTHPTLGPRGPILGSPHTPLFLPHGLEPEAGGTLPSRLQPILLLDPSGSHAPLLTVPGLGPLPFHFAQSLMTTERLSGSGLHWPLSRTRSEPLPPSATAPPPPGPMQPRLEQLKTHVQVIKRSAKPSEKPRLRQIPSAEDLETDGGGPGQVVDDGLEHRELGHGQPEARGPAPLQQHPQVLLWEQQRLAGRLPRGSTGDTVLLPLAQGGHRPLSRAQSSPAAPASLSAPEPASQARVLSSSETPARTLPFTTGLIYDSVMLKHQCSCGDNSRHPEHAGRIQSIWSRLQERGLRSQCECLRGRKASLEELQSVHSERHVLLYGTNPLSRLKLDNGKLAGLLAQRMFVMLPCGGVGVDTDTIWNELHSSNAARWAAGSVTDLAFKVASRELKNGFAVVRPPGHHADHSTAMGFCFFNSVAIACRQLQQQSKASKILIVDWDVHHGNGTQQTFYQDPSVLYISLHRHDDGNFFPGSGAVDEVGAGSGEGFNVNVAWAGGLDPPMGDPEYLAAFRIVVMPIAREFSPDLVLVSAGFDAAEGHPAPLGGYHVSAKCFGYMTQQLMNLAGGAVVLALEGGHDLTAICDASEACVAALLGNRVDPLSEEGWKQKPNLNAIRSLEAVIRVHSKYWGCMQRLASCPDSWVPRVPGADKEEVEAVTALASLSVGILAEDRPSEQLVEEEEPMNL

[13] = biological target: Histone deacetylase 2 (Homo sapiens, UniProt Q92769); test: Inhibition of recombinant human C-terminal FLAG-tagged HDAC2 expressed in baculovirus infected Sf9 insect cells using HDAC substrate 3 measured after 30 mins by fluorescence assay
Histone deacetylase 2, sequence (Q92769 whole entry): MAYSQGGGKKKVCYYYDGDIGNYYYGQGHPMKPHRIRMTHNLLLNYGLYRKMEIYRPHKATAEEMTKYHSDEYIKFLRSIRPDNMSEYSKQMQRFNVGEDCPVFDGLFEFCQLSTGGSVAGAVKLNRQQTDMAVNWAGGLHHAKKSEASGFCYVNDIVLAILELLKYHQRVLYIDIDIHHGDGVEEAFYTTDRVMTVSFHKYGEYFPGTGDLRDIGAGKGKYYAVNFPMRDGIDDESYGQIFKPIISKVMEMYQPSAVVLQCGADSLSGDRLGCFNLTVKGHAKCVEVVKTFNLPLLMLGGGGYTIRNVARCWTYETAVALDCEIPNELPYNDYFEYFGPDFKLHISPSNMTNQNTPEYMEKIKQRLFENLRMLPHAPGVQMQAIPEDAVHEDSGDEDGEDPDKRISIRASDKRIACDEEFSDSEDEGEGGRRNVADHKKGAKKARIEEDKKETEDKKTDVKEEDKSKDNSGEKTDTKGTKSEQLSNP

[14] = Substrate activity at PYSOCA in human CMEC/D3 cells assessed as transporter-mediated drug uptake measured for 2 mins at 37degC in presence of L-carnitine; format: ADME, cell-based

For `COc1ccc(CN(CCN(C)C)c2ccc(C(=O)Nc3ccccc3N)cn2)cc1`, the inhibition [1] was < 10%, the Activity [2] was “Active” and the Activity [3] was “Not Active”. For the same molecule, the inhibition [4] was “Active”, the TDI [5] was “Active” and the CL [6] was 107 µL/min. The IC50 [7] was 15.5 µM, the Activity [8] was “Dose-dependent effect” and the inhibition [9] was < 10%. The Vmax [10] was 5.17 nmol/min, the Km at 2 min [11] was 326 µM and the inhibition [12] was < 10%. The IC50 [13] was 5.5 µM and the Activity [14] was “Active”.
